# pIC50: −log10 of the molar value.
# How the values were obtained:
# [1] = target: T1, Neuropeptide Y receptor type 5 (Mus musculus, UniProt O70342); experiment: Displacement of [125I]PYY from mouse NPY Y5 receptor
# T1 sequence (O70342 whole entry): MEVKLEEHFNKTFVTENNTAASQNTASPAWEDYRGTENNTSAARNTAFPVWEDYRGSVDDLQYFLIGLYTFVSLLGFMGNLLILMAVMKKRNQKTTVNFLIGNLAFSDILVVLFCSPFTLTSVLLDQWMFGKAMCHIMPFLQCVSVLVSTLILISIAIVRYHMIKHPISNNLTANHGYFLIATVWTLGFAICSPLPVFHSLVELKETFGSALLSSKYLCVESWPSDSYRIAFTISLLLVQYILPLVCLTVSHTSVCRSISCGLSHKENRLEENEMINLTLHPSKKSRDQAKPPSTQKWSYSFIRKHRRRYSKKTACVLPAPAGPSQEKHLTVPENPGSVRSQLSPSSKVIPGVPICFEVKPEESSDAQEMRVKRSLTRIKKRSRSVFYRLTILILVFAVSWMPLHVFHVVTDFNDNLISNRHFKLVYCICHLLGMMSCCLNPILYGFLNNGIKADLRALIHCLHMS
# Method in brief: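 Competition binding at mouse NPY Y5 receptors with 125I-PYY as ligand. IC50 is the concentration giving 50% inhibition of total specific binding, taken as the mean of two or more independent assays.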
# [2] = target: T2, Cytochrome P450 1A2 (Homo sapiens, UniProt P05177); experiment: Inhibition of CYP1A2; assay type: ADME
# T2 sequence (P05177 whole entry): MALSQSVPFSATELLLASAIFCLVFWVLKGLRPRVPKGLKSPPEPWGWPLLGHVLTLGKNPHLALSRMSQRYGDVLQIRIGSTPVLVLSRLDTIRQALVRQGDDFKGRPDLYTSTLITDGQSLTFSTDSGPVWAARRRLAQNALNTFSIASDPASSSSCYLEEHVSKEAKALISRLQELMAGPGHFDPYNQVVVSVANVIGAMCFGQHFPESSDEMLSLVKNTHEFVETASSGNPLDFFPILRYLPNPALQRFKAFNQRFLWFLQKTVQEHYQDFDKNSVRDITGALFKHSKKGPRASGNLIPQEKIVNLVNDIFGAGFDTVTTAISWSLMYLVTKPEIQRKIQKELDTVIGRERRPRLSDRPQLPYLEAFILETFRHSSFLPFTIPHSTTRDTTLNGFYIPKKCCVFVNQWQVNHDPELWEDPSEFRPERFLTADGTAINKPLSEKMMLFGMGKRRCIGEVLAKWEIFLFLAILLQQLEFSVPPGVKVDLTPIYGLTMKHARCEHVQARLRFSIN
# [3] = target: Cytochrome P450 2C19 (Homo sapiens, UniProt P33261); experiment: Inhibition of CYP2C19; assay type: ADME
# Cytochrome P450 2C19, sequence (P33261 whole entry): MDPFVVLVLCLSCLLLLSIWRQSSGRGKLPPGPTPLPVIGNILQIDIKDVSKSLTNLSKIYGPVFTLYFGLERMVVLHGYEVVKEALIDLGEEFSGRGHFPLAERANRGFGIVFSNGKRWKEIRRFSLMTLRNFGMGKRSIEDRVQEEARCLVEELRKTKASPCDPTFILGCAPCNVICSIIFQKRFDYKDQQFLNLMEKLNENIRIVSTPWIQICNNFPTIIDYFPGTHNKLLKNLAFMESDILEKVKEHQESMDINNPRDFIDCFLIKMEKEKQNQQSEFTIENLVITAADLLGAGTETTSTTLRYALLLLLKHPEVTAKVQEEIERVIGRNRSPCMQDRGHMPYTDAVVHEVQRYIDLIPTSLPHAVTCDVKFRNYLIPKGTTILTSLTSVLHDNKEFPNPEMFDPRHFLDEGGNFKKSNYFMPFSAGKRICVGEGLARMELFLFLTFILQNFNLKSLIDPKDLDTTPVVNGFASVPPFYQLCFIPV
# [4] = target: Cytochrome P450 2C9 (Homo sapiens, UniProt P11712); experiment: Inhibition of CYP2C9; assay type: ADME
# Cytochrome P450 2C9, sequence (P11712 whole entry): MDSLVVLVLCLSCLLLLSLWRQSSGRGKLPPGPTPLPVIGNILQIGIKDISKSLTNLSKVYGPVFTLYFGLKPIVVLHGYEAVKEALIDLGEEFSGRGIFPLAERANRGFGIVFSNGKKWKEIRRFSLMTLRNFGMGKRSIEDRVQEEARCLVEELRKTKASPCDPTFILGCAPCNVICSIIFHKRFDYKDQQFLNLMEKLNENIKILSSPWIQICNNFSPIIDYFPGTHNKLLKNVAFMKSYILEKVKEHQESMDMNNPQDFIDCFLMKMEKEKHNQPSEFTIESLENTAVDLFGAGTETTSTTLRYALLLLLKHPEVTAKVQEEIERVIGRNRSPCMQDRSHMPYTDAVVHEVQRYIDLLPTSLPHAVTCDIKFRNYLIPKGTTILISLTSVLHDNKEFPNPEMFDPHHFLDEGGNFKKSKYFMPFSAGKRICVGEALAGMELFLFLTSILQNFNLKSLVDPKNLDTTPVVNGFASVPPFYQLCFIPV
# [5] = target: Cytochrome P450 2D6 (Homo sapiens, UniProt P10635); experiment: Inhibition of CYP2D6; assay type: ADME
# Cytochrome P450 2D6, sequence (P10635 whole entry): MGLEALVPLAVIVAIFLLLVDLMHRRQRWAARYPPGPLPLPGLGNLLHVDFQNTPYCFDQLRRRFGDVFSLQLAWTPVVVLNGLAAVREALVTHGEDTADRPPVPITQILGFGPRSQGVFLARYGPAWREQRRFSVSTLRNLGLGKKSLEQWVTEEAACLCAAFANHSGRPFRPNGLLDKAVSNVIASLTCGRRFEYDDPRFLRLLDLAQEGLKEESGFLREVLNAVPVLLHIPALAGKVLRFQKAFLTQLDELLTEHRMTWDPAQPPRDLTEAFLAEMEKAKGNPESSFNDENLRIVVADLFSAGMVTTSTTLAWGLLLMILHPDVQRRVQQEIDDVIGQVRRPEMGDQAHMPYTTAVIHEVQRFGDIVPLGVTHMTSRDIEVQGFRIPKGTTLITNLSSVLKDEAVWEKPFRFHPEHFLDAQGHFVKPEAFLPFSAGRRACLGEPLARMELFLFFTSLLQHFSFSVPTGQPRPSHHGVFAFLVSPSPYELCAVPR
# [6] = target: Cytochrome P450 3A4 (Homo sapiens, UniProt P08684); experiment: Inhibition of CYP3A4; assay type: ADME
# Cytochrome P450 3A4, sequence (P08684 whole entry): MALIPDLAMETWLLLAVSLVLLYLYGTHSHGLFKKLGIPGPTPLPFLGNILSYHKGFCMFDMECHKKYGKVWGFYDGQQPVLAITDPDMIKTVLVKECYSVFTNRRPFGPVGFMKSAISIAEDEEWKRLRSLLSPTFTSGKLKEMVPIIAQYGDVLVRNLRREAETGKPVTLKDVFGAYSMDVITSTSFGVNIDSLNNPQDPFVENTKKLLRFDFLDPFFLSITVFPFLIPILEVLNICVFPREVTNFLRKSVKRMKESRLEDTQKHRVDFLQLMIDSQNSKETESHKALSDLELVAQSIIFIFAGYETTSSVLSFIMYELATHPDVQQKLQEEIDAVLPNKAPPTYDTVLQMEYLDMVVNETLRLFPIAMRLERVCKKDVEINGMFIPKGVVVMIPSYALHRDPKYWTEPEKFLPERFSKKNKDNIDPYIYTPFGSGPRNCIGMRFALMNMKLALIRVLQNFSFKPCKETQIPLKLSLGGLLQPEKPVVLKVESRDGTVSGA
# [7] = Kinetic solubility of the compound in 1%DMSO at pH 6.8; assay type: physicochemical; conditions: read-out: Kinetic_solubility
# Method in brief: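 Kinetic solubility measured at pH 6.8 from a 1% DMSO solution.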
# [8] = Metabolic stability in human liver microsomes assessed as compound remaining after 30 mins; assay type: ADME, Microsome; conditions: read-out: Stability
# Method in brief: (§1)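 Human or rat liver microsomes incubated with compound for 30 min. Result given as percent of parent compound remaining.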
# [9] = Metabolic stability in rat liver microsomes assessed as compound remaining after 30 mins; assay type: ADME, Microsome; conditions: read-out: Stability; method in brief: as §1
Structure (SMILES),pIC50 [1],INH [2] [µM],INH [3] [µM],INH [4] [µM],INH [5] [µM],INH [6] [µM],solubility kinetic [7],remaining at 0.5 h [8] [%],remaining at 0.5 h [9] [%]
CCCS(=O)(=O)c1ccc2nc(N3CCN(C)C(c4ccccc4)C3)[nH]c2c1 (stereo not given),8.30,> 20,> 20,> 20,> 20,> 20,> 50 µM,21.9,21.1
CCCS(=O)(=O)c1ccc2nc(N3CCOC(c4ccccc4)C3)[nH]c2c1 (stereo not given),9.22,> 20,19,> 20,> 20,> 20,> 50 µM,77.9,45.9
CCCS(=O)(=O)c1ccc2[nH]c(N3CCNC(c4ccccc4)C3)nc2c1 (stereo not given),8.17,> 20,> 20,> 20,> 20,> 20,> 50 µM,64.4,44
CCCS(=O)(=O)c1ccc2nc(N3CCCC(c4ccccc4)C3)[nH]c2c1 (stereo not given),9.54,> 20,12,9.4,13,6.9,19.1 µM,45.2,2.2
CCCS(=O)(=O)c1ccc2[nH]c(C3CN(c4ccccc4)CCO3)nc2c1 (stereo not given),7.80,> 20,> 20,> 20,> 20,> 20,> 50 µM,66.1,7.5
CCCS(=O)(=O)c1ccc2nc(C3CCC(=O)N(c4ccccc4)C3)[nH]c2c1 (stereo not given),6.71,> 20,> 20,> 20,> 20,> 20,> 50 µM,81.1,62
CC(C)S(=O)(=O)c1ccc2nc(N3CCOC(c4ccccc4)C3)[nH]c2c1 (stereo not given),8.88,15,19,> 20,> 20,16,> 50 µM,87,49.5
CC(C)(C)S(=O)(=O)c1ccc2[nH]c(N3CCOC(c4ccccc4)C3)nc2c1 (stereo not given),8.37,> 20,> 20,> 20,> 20,14,10.7 µM,78.5,56.4
CC(C)CS(=O)(=O)c1ccc2[nH]c(N3CCOC(c4ccccc4)C3)nc2c1 (stereo not given),9.55,> 20,> 20,17,> 20,9.3,43.2 µM,55.1,2.4
O=S(=O)(c1ccc2nc(N3CCOC(c4ccccc4)C3)[nH]c2c1)C(F)(F)F (stereo not given),9.14,17,1.7,4.5,5.5,2.3,3.7 µM,81.7,67.9
O=S(=O)(CC(F)(F)F)c1ccc2[nH]c(N3CCOC(c4ccccc4)C3)nc2c1 (stereo not given),9.68,> 20,> 20,> 20,> 20,15,> 50 µM,85,63.5
CC(C)(C(F)(F)F)S(=O)(=O)c1ccc2nc(N3CCOC(c4ccccc4)C3)[nH]c2c1 (stereo not given),8.84,18,17,11,18,8.2,11.6 µM,60.2,37.8
CCS(=O)(=O)c1ccc2[nH]c(N3CCOC(c4ccc(F)cc4)C3)nc2c1 (stereo not given),8.98,> 20,> 20,> 20,> 20,> 20,> 50 µM,92.4,87.1
CCS(=O)(=O)c1ccc2[nH]c(N3CCOC(c4ccc(Cl)cc4)C3)nc2c1 (stereo not given),9.07,9.2,9.1,> 20,18,13,38.1 µM,94.6,87.2
CCS(=O)(=O)c1ccc2[nH]c(N3CCOC(c4ccc(C)cc4)C3)nc2c1 (stereo not given),9.10,> 20,17,> 20,> 20,> 20,21.6 µM,87.8,34
CCS(=O)(=O)c1ccc2[nH]c(N3CCOC(c4ccc(OC)cc4)C3)nc2c1 (stereo not given),8.52,> 20,> 20,> 20,> 20,> 20,> 50 µM,81,48
CCCS(=O)(=O)c1ccc2[nH]c(N3CCC(c4ccccc4)C3)nc2c1 (stereo not given),9.00,> 20,> 20,17,> 20,14,15.4 µM,74.9,19.2
CC(C)(C)S(=O)(=O)N[C@H]1CC[C@H](C(=O)Nc2ccc(C(F)(F)F)cn2)CC1 [VELNEPERIT],8.34,,,,,,1.6 µg/mL,,

# Reference: ChEMBL document CHEMBL2157871, “Identification of a novel and orally available benzimidazole derivative as an NPY Y5 receptor antagonist with in vivo efficacy” (Bioorg Med Chem Lett, 2012)
